These results are taken from ChEMBL document CHEMBL1165908, “Novel benzimidazole-pyrimidine conjugates as potent antitumor agents” (Eur J Med Chem, 2010).

Data set [1] in a line: Toxicity in ip dosed mouse assessed as mortality after 24 hrs. The settings on record: in vivo. It counts as organism-based. An outline of the steps:
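Lorke two-phase design in mice, single intraperitoneal dose per group. Phase 1: three groups of three animals, each group one dose, observed 24 h for mortality and general behaviour. Phase 2: 3–4 groups of one mouse, doses chosen from phase 1 findings, observed 24 h. LD50 taken as geometric mean of lowest lethal dose and highest non-lethal dose; reported in mg/kg.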

A further data set relates to K562. As to the kind of experiment: Cytotoxicity against human K562 cells after 3 days by MTT assay. It counts as functional, cell-based. To be noted: K562, 72 h. In short, it runs like this: (§1)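 Cells grown in RPMI 1640 with 10% fetal calf serum, plated at 2 × 10^4 cells, held 12 h at 37 °C in 5% CO2, then exposed to test sample for 3 days at 37 °C. MTT added for 4 h, formazan dissolved in DMSO, absorbance read at 570 nm. IC50 taken as 50% growth inhibition relative to untreated control; each experiment run at least 3 times.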

For a further data set, the system named is GOTO. Briefly: Cytotoxicity against human GOTO cells after 3 days by MTT assay. It counts as functional, cell-based. The settings on record: 72 h. An outline of the steps:
as §1
On the technique in general: Tetrazolium dyes change colour on reduction, which living cells bring about.

In the next data set the test system is NB1. Briefly: Cytotoxicity against human NB-1 cells after 3 days by MTT assay. It counts as functional, cell-based. The settings on record: NB1, 72 h. In short, it runs like this: as §1
Another data set deals with G-361. Briefly: Cytotoxicity against human G361 cells after 3 days by MTT assay. The class given is functional, cell-based. The settings on record: G-361, 72 h. In short, it runs like this: as §1
The test system of the next data set is HL-60. As to the kind of experiment: Cytotoxicity against human HL60 cells after 3 days by MTT assay. It counts as functional, cell-based. The settings on record: HL-60, 72 h.
A further data set has as its system KB. Briefly: Cytotoxicity against human KB cells after 3 days by MTT assay. The class given is functional, cell-based. The settings on record: 72 h. In short, it runs like this:
as §1

A further data set deals with SK-OV-3. As to the kind of experiment: Cytotoxicity against human SKOV3 cells after 3 days by MTT assay. The class given is functional, cell-based. The settings on record: SK-OV-3, 72 h. An outline of the steps: as §1
For another data set, the system named is SK-MEL-28. As to the kind of experiment: Cytotoxicity against human SK-MEL-28 cells after 3 days by MTT assay. The settings on record: SK-MEL-28, 72 h. It counts as functional, cell-based. An outline of the steps: as §1
Data set [2] in a line: Cytotoxicity against human RKOp27 cells after 3 days by MTT assay. To be noted: RKOp27, 72 h. It counts as functional, cell-based. An outline of the steps:
as §1

The next data set deals with U-937. As to the kind of experiment: Cytotoxicity against human U937 cells after 3 days by MTT assay. The class given is functional, cell-based. To be noted: U-937, 72 h. In short, it runs like this:
as §1

The next data set has as its system NCI-H460. As to the kind of experiment: Cytotoxicity against human NCI-H460 cells after 3 days by MTT assay. It counts as functional, cell-based. The settings on record: NCI-H460, 72 h. In short, it runs like this:
as §1

A further data set relates to SF-268. Briefly: Cytotoxicity against human SF268 cells after 3 days by MTT assay. The settings on record: SF-268, 72 h. It counts as functional, cell-based. An outline of the steps: as §1

Molecules are shown by their SMILES.

As to `N#Cc1c(NC(N)=S)nc(SCc2nc3ccccc3[nH]2)nc1-c1ccccc1`, the 50% lethal dose (LD50) at 24 h in data set [1] is 327 mg/kg. The 50% inhibitory concentration (IC50) in the data set on K562 stood at 11.9 nM; in the data set with GOTO, 4.8 nM; in the data set with NB1, 11.9 nM; in the data set with G-361, 5.81 nM; in the data set with HL-60, 5.81 nM; in the data set with KB, 3.2 nM. Moreover, the half-inhibitory concentration (IC50) with SK-OV-3 stood at 7.81 nM; with SK-MEL-28 it was 4.8 nM; in data set [2], 2.63 nM; in the data set with U-937, 20 nM; with NCI-H460 it was 3.37 nM; with SF-268, 3.37 nM.

As for `Cl.N=c1[nH]c(=S)[nH]c2nc(SCc3nc4ccccc4[nH]3)nc(-c3ccccc3)c12`, the 50% lethal dose (LD50) at 24 h in data set [1] is 389 mg/kg. Also, the IC50 with K562 was 14.7 nM; in the data set with GOTO, 11.9 nM; in the data set with NB1 it was 3.28 nM; in the data set on G-361, 3.37 nM; in the data set with HL-60, 6.75 nM; in the data set on KB, 7.3 nM. Besides, the concentration for half-maximal inhibition (IC50) is 3.5 nM in the data set with SK-OV-3; 3.37 nM in the data set with SK-MEL-28; 2.5 nM in data set [2]; 2.8 nM in the data set on U-937; 3 nM in the data set with NCI-H460; 3.5 nM with SF-268.

As to `N#Cc1c(NC(N)=O)nc(SCc2nc3ccccc3[nH]2)nc1-c1ccccc1`, the median lethal dose (LD50) at 24 h in [1] worked out at 347 mg/kg. The half-maximal inhibitory concentration (IC50) is 4.54 nM in the data set on K562; 11.3 nM in the data set with GOTO; 7.35 nM in the data set on NB1; 2.55 nM with G-361; 2.9 nM in the data set with HL-60; 9.6 nM in the data set on KB. The half-maximal inhibitory concentration (IC50) is 6.75 nM in the data set with SK-OV-3; 4.8 nM in the data set with SK-MEL-28; 2.5 nM in [2]; 3.37 nM with U-937; 14.7 nM in the data set with NCI-H460; 3.37 nM with SF-268.

As for `N#Cc1c(-c2ccccc2)nc(SCc2nc3ccccc3[nH]2)nc1N1CCN(C(=O)c2ccc([N+](=O)[O-])cc2)CC1`, the LD50 at 24 h in data set [1] was 327 mg/kg. Moreover, the 50% inhibitory concentration (IC50) in the data set on K562 is 4.38 nM; in the data set on GOTO it was 5.81 nM; with NB1, 13.2 nM; in the data set with G-361 it was 2.4 nM; with HL-60, 2.9 nM; in the data set with KB it was 7.35 nM. Moreover, the IC50 in the data set with SK-OV-3 is 8.62 nM; in the data set with SK-MEL-28 it was 2.77 nM; in [2], 7.81 nM; in the data set with U-937, 5.2 nM; with NCI-H460, 4.46 nM; in the data set on SF-268 it was 5.81 nM.

Take `N#Cc1c(-c2ccccc2)nc(SCc2nc3ccccc3[nH]2)nc1N1CCNCC1`: the LD50 at 24 h in data set [1] was 300 mg/kg. Also, the IC50 in the data set on K562 is 4.38 nM; in the data set with GOTO, 3.7 nM; in the data set with NB1, 6.75 nM; in the data set on G-361 it was 2.5 nM; with HL-60 it was 4 nM; in the data set on KB it was 2.87 nM. Moreover, the concentration for half-maximal inhibition (IC50) was found to be 2.63 nM with SK-OV-3; 2.6 nM in the data set on SK-MEL-28; 5.81 nM in data set [2]; 5.81 nM in the data set on U-937; 7.35 nM in the data set with NCI-H460; 20000 nM in the data set on SF-268.

Turning to `N#Cc1c(Nc2ccccn2)nc(SCc2nc3ccccc3[nH]2)nc1-c1ccccc1`, the LD50 at 24 h in data set [1] was 367 mg/kg. The IC50 came out at 7 nM in the data set on K562; 2.5 nM in the data set on GOTO; 3.9 nM in the data set on NB1; 8.9 nM in the data set with G-361; 20 nM in the data set with HL-60; 7.35 nM in the data set with KB. Besides, the IC50 with SK-OV-3 was 5.81 nM; with SK-MEL-28 it was 8.9 nM; in [2], 3.8 nM; with U-937, 2.55 nM; with NCI-H460, 2.8 nM; with SF-268 it was 6.75 nM.

For `N#Cc1c(O)nc(SCc2nc3ccccc3[nH]2)nc1-c1ccccc1`, in data set [1], the LD50 at 24 h was determined as 345 mg/kg. Besides, the half-inhibitory concentration (IC50) in the data set with K562 came out at 4.63 nM; with GOTO, 7.81 nM; in the data set with NB1, 6.57 nM; in the data set with G-361 it was 3.43 nM; in the data set on HL-60, 2.55 nM; in the data set with KB it was 6.2 nM. The IC50 with SK-OV-3 is 2.55 nM; with SK-MEL-28 it was 7.7 nM; in [2], 6.09 nM; with U-937, 3.28 nM; in the data set with NCI-H460, 2.5 nM; in the data set on SF-268, 3.2 nM.

As to `CNc1nc(SCc2nc3ccccc3[nH]2)nc(-c2ccccc2)c1C#N`, the LD50 at 24 h in [1] was 302 mg/kg. Also, the IC50 amounted to 13.2 nM in the data set on K562; 3.28 nM in the data set on GOTO; 4.46 nM in the data set with NB1; 12.5 nM in the data set on G-361; 6.57 nM in the data set on HL-60; 2.7 nM in the data set with KB. Besides, the IC50 in the data set on SK-OV-3 was found to be 3 nM; in the data set with SK-MEL-28, 2.87 nM; in data set [2], 3.7 nM; in the data set on U-937, 19.2 nM; in the data set on NCI-H460, 3.2 nM; in the data set on SF-268, 3.2 nM.

In the case of `N#Cc1c(Cl)nc(SCc2nc3ccccc3[nH]2)nc1-c1ccccc1`, in [1], the LD50 at 24 h is 313 mg/kg. Also, the IC50 with K562 was 11.3 nM; with GOTO, 8.62 nM; in the data set with NB1, 2.87 nM; in the data set with G-361 it was 12.5 nM; in the data set on HL-60, 4.46 nM; with KB it was 3.7 nM. Also, the IC50 with SK-OV-3 turned out to be 3.37 nM; with SK-MEL-28, 3.28 nM; in data set [2], 4.38 nM; in the data set with U-937 it was 4.46 nM; with NCI-H460, 3.28 nM; in the data set with SF-268, 3.2 nM.

What is called LD50 is the dose at which mortality reaches 50%. Usually IC50 stands for the concentration that gives 50% inhibition.
